Assay results published in ChEMBL document CHEMBL1949657, “Chemical modification of the multitarget neuroprotective compound fisetin” (J Med Chem, 2012).
Active and inactive are the calls of the source.

Legend:
HT-22 [1] = assay: Neuroprotective activity in mouse HT22 cells assessed as reduction in IAA-induced ischemia after 24 hrs by MTT assay; type: functional, cell-based
Summary of the method: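 HT22 cells seeded at 5×10^3/well. Next day switched to DMEM + 7.5% DFCS with 20 μM IAA ± derivative doses for 2 h, then IAA-free medium with derivative for 20 h. MTT 2.5 μg/ml for 4 h at 37 °C, solubilised in DMF/SDS pH 4.7, A570 read. Controls for compound toxicity and assay interference. EC50 from dose series; tested twice, third time if EC50 < 1 μM.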

HT-22 [2] = assay: Neuroprotective activity against glutamate-induced GSH loss in mouse HT22 cells assessed as intracellular GSH level at 1 to 10 uM after 24 hrs; type: functional, cell-based
Summary of the method: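 HT22 cells given derivatives (1–10 μM) with 5 mM glutamate. After 24 h, cell extracts analysed for total intracellular GSH by chemical assay. Fisetin 10 μM as positive control. Tested twice; positives tested a third time.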

PC-12 = assay: Neurotrophic activity in rat PC12 cells assessed as neurite outgrowth at 1 to 10 uM after 24 hrs; type: functional, cell-based
Summary of the method: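 PC12 cells in N2 medium given derivatives (1–10 μM) for 24 h, fisetin 10 μM as positive control. 100 cells counted in each of three fields. A cell scored positive with ≥1 neurite longer than one cell-body diameter. Tested twice; positives tested a third time.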

N9 = assay: Antiinflammatory activity in mouse N9 cells assessed as reduction of LPS-induced microglial activation at 1 to 10 uM measured as nitrite level after 24 hrs by Griess reagent-based assay; type: functional; parameters: scale not given: the % may be the effect or the level left
Summary of the method: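 N9 microglia in DME with 7.5% DFCS, given 10 μg/ml LPS alone or with derivatives (1–10 μM) for 24 h. Medium spun to remove floating cells, then nitrite measured with Griess reagent, 10 min at room temperature, absorbance 550 nm. Fisetin 10 μM as positive control. Tested twice; positives tested a third time.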

[3] = Antioxidant activity against ABTS radical assessed as trolox equivalent after 4 mins by TEAC assay; type: functional
Summary of the method: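 ABTS radical cation formed overnight with potassium persulfate and diluted to OD ~0.7 at 734 nm, then mixed with derivative in ethanol. Loss of A734 followed over 4 min. TEAC = slope of % absorbance inhibition vs concentration divided by the slope for Trolox.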

[4] = Mus musculus, HT-22, 24 h, read-out: EC50

Row | SMILES | EC50 (HT-22 [1]; [4]) | Activity (HT-22 [2]) | Activity (PC-12) | Activity (N9) | Activity [3] | EC50 (HT-22 [1]; ht-22)
1 | COc1cc(-c2oc3c(ccc4ccccc43)c(=O)c2O)ccc1OCc1ccccc1 | 80 nM | inactive | Active | 88% | 0 equiv | –
2 | CCOc1ccc(-c2cc(=O)c3ccc4ccccc4c3o2)cc1OCC | – | inactive | inactive | 2% | 0.2 equiv | Not Active
3 | Cc1cc2oc(-c3ccc(N(C)C)cc3)cc(=O)c2cc1C | > 500 nM | inactive | inactive | 8% | 0 equiv | –
4 | COc1cc(-c2oc3cc(C)c(C)cc3c(=O)c2O)ccc1OCc1ccccc1 | 170 nM | inactive | inactive | 14% | 0.27 equiv | –
5 | COc1cc(-c2cc(OC)c3ccccc3n2)ccc1O | 500 nM | inactive | inactive | 90% | 0.15 equiv | –
6 | COc1cc(-c2ccc([N+](=O)[O-])c(O)c2)nc2ccccc12 | – | inactive | inactive | 25% | 0.18 equiv | Not Active
7 | COc1cc(-c2ccc(O)cc2O)nc2ccccc12 | > 500 nM | inactive | inactive | 84% | 0.05 equiv | –
8 | CCOc1ccc(-c2oc3cc(C)c(C)cc3c(=O)c2O)cc1OCC | 500 nM | inactive | inactive | 11% | 0.84 equiv | –
9 | O=c1cc(-c2ccc(O)c(O)c2)oc2c1ccc1ccccc12 | 80 nM | inactive | Active | 55% | 0.18 equiv | –
10 | CC(C)Oc1cc(-c2ccc(O)cc2O)nc2ccccc12 | 210 nM | inactive | inactive | 64% | 0.27 equiv | –
11 | O=c1c(O)c(-c2ccc(N3CCCC3)cc2)oc2c1ccc1ccccc12 | 70 nM | inactive | Active | 26% | 1.44 equiv | –
12 | CC(C)Oc1cc(-c2ccc(N(C)C)cc2)nc2ccccc12 | 50 nM | inactive | inactive | 71% | 0.15 equiv | –
13 | Cc1cc2oc(-c3ccc(O)cc3O)cc(=O)c2cc1C | > 500 nM | inactive | inactive | 5% | 0.15 equiv | –
14 | CC(C)Oc1cc(-c2ccc(N3CCCC3)cc2)nc2ccccc12 | 500 nM | inactive | inactive | 67% | 0.27 equiv | –
15 | CCOc1ccc(-c2cc(=O)c3cc(C)c(C)cc3o2)cc1OCC | – | inactive | inactive | 2% | 0.15 equiv | Not Active
16 | CCOc1ccc(/C=C/C(=O)c2cc(C)c(C)cc2O)cc1OCC | – | inactive | inactive | 56% | 0.09 equiv | Not Active
17 | CCOc1ccc(-c2oc3c(ccc4ccccc43)c(=O)c2O)cc1OCC | 300 nM | inactive | inactive | 13% | 0.15 equiv | –
18 | COc1cc(-c2cc(=O)c3ccc4ccccc4c3o2)ccc1O | 40 nM | inactive | inactive | 19% | 0.2 equiv | –

Row | SMILES | EC50 (HT-22 [1]; [4]) | Activity (HT-22 [2]) | Activity (PC-12) | Activity (N9) | Activity [3] | EC50 (HT-22 [1]; ht-22)
19 | CCOc1ccc(-c2cc(OC)c3ccccc3n2)cc1OCC | – | inactive | inactive | 76% | 0.12 equiv | Not Active
20 | CCOc1cc(-c2ccc(O)c(O)c2)nc2ccccc12 | 20 nM | Active | Active | 90% | 0.9 equiv | –
21 | COc1ccc(-c2cc(OC)c3ccccc3n2)cc1O | – | inactive | inactive | 69% | 0.24 equiv | Not Active
22 | Cc1cc2oc(-c3ccc(O)c(O)c3)cc(=O)c2cc1C | 250 nM | inactive | inactive | 93% | 0.27 equiv | –
23 | Cc1cc2oc(-c3ccc(O)c(O)c3)c(O)c(=O)c2cc1C | 500 nM | inactive | inactive | 82% | 1.89 equiv | –
24 | COc1ccc(/C=C/C(=O)c2cc(C)c(C)cc2O)cc1O | 200 nM | inactive | inactive | 56% | 0.12 equiv | –
25 | COc1cc(-c2oc3c(ccc4ccccc43)c(=O)c2O)ccc1O | > 500 nM | inactive | Active | 78% | 0.63 equiv | –
26 | Cc1cc2oc(-c3ccc(O)cc3O)c(O)c(=O)c2cc1C | > 500 nM | inactive | inactive | 0% | 1.56 equiv | –
27 | COc1cc(-c2ccccc2)nc2ccccc12 | 750 nM | inactive | inactive | 6% | 0.12 equiv | –
28 | COc1cc(-c2cc(=O)c3cc(C)c(C)cc3o2)ccc1OCc1ccccc1 | 500 nM | inactive | inactive | 83% | 0.09 equiv | –
29 | O=c1c(O)c(-c2ccc(O)c(O)c2)oc2c1ccc1ccccc12 | 90 nM | inactive | Active | 91% | 2.4 equiv | –
30 | O=c1cc(-c2ccc(N3CCCC3)cc2)oc2c1ccc1ccccc12 | 200 nM | inactive | inactive | 23% | 0.03 equiv | –
31 | Cc1cc2oc(-c3ccc(N4CCCC4)cc3)cc(=O)c2cc1C | > 500 nM | inactive | inactive | 2% | 0.12 equiv | –
32 | CCOc1ccc(/C=C/C(=O)c2ccc3ccccc3c2O)cc1OCC | – | inactive | inactive | 5% | 0.12 equiv | Not Active
33 | COc1cc(-c2ccc(O)cc2)nc2ccccc12 | – | inactive | inactive | 4% | 0.81 equiv | Not Active
34 | CC(C)Oc1cc(-c2ccc(O)c(O)c2)nc2ccccc12 | 20 nM | Active | Active | 80% | 0.18 equiv | –
35 | O=c1c(O)c(-c2ccc(O)c(O)c2)oc2ccc3ccccc3c12 | 250 nM | inactive | Active | 87% | 1.26 equiv | –
36 | COc1cc(-c2ccc(N(C)C)cc2)nc2ccccc12 | 60 nM | inactive | inactive | 62% | 0.06 equiv | –
